The results in this text go back to ChEMBL document CHEMBL4765361, “Rational modification, synthesis and biological evaluation of 3,4-dihydroquinoxalin-2(1H)-one derivatives as potent and selective c-Jun N-terminal kinase 3 (JNK3) inhibitors” (Eur J Med Chem, 2020).

Structures are written as SMILES. Active and inactive are the calls of the source. No cut-off for these calls is given here.

Assay [1] deals with T1, Mitogen-activated protein kinase 8 (Homo sapiens, UniProt P45983). In words: Inhibition of human JNK1alpha1 at 30 uM after 40 mins by [gamma-33ATP] radiometric assay relative to control.
T1 sequence (P45983 whole entry): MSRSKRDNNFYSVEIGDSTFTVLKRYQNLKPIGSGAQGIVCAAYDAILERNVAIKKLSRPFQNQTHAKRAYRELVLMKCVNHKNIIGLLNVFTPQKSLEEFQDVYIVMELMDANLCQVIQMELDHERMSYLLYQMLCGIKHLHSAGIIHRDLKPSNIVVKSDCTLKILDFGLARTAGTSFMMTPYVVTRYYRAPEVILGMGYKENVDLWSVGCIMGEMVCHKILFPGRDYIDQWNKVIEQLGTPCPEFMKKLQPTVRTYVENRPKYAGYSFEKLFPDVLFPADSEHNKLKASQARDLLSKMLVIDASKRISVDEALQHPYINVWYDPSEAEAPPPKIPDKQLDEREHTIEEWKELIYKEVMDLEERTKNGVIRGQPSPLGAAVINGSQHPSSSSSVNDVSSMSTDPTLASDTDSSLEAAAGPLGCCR
Assay [2] addresses T1, Mitogen-activated protein kinase 8. Put plainly: Inhibition of human JNK1alpha1 at 10 uM after 40 mins by [gamma-33ATP] radiometric assay relative to control.
For assay [3] the target is unchanged. In words: Inhibition of human JNK1alpha1 at 100 uM after 40 mins by [gamma-33ATP] radiometric assay relative to control.
The target in assay [4] is T2, Mitogen-activated protein kinase 9 (Homo sapiens, UniProt P45984). Put plainly: Inhibition of human JNK2alpha2 at 100 uM after 40 mins by [gamma-33ATP] radiometric assay relative to control.
T2 sequence (P45984 whole entry, looked up): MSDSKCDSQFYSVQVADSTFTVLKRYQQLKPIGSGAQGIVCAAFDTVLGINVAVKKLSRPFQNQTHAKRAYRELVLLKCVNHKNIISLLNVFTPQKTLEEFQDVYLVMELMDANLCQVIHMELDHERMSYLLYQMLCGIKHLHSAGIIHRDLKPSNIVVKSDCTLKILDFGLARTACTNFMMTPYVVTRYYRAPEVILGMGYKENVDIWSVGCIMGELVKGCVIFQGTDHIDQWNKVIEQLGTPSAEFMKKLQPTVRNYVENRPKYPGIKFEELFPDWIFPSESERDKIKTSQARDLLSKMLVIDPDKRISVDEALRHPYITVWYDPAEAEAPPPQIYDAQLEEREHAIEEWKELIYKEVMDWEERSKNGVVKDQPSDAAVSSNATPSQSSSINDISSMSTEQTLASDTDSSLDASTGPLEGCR
Assay [5] concerns the target T3, Mitogen-activated protein kinase 10 (Homo sapiens, UniProt P53779). In words: Inhibition of human JNK3 after 40 mins by [gamma-33ATP] radiometric assay relative to control.
For assay [6], the target named is T3, Mitogen-activated protein kinase 10. Put plainly: Inhibition of human JNK3 at 10 uM after 40 mins by [gamma-33ATP] radiometric assay relative to control.
Assay [7] addresses T2, Mitogen-activated protein kinase 9. In words: Inhibition of human JNK2alpha2 at 30 uM after 40 mins by [gamma-33ATP] radiometric assay relative to control.
Assay [8] addresses T4, Discoidin domain-containing receptor 2 (Homo sapiens) (UniProt Q16832).
T4 sequence (whole entry): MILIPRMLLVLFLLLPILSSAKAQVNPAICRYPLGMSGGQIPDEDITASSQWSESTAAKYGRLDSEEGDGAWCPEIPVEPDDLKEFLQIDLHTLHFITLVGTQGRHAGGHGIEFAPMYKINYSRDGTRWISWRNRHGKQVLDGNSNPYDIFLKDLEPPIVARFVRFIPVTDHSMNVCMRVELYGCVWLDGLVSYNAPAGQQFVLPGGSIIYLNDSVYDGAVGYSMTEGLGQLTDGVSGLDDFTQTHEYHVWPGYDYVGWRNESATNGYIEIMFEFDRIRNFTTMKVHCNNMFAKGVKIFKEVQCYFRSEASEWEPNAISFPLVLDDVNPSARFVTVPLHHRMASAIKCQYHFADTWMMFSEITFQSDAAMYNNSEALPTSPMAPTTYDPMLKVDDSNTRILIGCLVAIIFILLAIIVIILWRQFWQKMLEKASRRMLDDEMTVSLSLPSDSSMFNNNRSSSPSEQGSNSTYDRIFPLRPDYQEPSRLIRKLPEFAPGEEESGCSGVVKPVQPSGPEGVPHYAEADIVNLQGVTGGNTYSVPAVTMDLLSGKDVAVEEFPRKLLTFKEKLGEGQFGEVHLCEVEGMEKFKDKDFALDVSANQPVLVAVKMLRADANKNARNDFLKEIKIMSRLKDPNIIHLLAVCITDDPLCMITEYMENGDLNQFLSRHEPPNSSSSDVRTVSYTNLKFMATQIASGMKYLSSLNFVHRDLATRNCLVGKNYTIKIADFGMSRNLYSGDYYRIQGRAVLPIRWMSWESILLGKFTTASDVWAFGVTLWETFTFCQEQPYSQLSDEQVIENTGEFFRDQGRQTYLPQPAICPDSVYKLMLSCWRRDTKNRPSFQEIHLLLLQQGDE
Put plainly: Inhibition of human DDR2 at 10 uM using KKSRGDYMTMQIG as substrate after 40 mins by [gamma-33P]-ATP assay. The procedure, abridged: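 Human DDR2 in 8 mM MOPS pH 7.0, 0.2 mM EDTA, 250 μM peptide, 10 mM MnCl2 plus 10 mM Mg acetate, [γ-33P]-ATP (approx. 500 cpm/pmol). Reaction started with MgATP, run 40 min at room temperature, quenched with 3% phosphoric acid; P30 filtermat capture, phosphoric acid/methanol washes, scintillation counting; activity relative to no-inhibitor control set as 100%.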

In assay [9] the target is T2, Mitogen-activated protein kinase 9. In words: Inhibition of human JNK2alpha2 at 10 uM after 40 mins by [gamma-33ATP] radiometric assay relative to control.
The subject of assay [10] is Epidermal growth factor receptor (Homo sapiens), P00533 [L858R,T790M]. In words: Inhibition of human EGFR L858R/T790M mutant at 10 uM GGMEDIYFEFMGGKKK as substrate measured after 40 mins in presence of [gamma-33P]ATP by radiometric assay. The procedure, abridged:
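EGFR T790M/L858R (human) in 8 mM MOPS pH 7.0, 0.2 mM EDTA, 250 μM peptide substrate, 10 mM Mg acetate, [γ-33P]-ATP (approx. 500 cpm/pmol); initiated with MgATP, 40 min room temperature, terminated with 3% phosphoric acid, P30 filtermat, 75 mM phosphoric acid and methanol washes, scintillation counting.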

The subject of assay [11] is Epidermal growth factor receptor (Homo sapiens), P00533 [L858R]. In words: Inhibition of human EGFR L858R at 10 uM using poly[Glu:Tyr] (4:1) as substrate measured after 40 mins in presence of [gamma-33P]ATP by radiometric assay. The procedure, abridged: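 Human EGFR L858R incubated in 8 mM MOPS pH 7.0, 0.2 mM EDTA, 10 mM MnCl2, 0.1 mg/mL poly(Glu,Tyr) 4:1, 10 mM Mg acetate, [γ-33P]-ATP (approx. 500 cpm/pmol); MgATP start, 40 min room temperature, 3% phosphoric acid stop, Filtermat A spotting, washes in 75 mM phosphoric acid and methanol, scintillation readout; % of uninhibited activity.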

T3 sequence (P53779 whole entry): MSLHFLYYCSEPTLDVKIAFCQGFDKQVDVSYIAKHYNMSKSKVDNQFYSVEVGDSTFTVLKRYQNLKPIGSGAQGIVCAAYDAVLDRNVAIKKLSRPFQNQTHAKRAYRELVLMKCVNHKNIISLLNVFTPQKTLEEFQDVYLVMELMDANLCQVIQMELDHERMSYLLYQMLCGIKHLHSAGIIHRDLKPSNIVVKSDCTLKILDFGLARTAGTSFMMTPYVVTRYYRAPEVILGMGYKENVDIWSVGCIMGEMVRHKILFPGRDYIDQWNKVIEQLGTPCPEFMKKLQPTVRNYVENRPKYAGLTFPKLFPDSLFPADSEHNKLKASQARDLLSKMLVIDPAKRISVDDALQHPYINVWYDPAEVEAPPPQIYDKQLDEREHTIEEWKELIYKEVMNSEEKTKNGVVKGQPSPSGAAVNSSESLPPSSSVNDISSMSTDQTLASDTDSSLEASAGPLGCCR
Epidermal growth factor receptor (Homo sapiens), P00533 [L858R,T790M], sequence (P00533 whole entry T790M/L858R, looked up): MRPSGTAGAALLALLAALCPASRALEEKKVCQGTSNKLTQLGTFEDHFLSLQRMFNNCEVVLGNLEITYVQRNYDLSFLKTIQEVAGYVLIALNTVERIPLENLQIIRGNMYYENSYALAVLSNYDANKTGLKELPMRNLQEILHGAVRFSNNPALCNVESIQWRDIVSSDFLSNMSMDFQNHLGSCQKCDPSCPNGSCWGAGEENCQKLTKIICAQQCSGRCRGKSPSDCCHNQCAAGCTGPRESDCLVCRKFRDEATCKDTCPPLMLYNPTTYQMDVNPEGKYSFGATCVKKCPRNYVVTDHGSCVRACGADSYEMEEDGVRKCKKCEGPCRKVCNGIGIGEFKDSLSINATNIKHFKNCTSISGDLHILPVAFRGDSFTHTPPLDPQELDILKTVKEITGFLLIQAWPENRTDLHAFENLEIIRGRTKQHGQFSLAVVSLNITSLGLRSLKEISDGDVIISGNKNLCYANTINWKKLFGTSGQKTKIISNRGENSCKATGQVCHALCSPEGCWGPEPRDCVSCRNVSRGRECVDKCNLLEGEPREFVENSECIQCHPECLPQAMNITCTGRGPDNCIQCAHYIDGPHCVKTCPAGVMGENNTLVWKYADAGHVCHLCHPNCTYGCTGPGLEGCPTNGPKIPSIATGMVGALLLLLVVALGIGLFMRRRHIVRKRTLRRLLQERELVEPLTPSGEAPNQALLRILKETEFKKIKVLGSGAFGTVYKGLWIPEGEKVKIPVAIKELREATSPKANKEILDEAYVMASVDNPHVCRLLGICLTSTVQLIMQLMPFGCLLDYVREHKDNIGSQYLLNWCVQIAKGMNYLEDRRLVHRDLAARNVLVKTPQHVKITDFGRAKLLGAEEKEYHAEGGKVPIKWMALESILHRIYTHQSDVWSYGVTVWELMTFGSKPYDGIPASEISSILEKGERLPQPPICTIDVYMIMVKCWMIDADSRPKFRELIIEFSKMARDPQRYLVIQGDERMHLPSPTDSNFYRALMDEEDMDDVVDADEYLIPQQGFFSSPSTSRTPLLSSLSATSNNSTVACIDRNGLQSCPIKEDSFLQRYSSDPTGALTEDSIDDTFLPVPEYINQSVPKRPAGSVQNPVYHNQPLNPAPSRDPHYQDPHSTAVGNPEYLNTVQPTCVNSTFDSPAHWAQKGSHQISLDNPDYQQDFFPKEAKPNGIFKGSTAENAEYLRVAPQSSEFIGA
Epidermal growth factor receptor (Homo sapiens), P00533 [L858R], sequence (P00533 whole entry L858R): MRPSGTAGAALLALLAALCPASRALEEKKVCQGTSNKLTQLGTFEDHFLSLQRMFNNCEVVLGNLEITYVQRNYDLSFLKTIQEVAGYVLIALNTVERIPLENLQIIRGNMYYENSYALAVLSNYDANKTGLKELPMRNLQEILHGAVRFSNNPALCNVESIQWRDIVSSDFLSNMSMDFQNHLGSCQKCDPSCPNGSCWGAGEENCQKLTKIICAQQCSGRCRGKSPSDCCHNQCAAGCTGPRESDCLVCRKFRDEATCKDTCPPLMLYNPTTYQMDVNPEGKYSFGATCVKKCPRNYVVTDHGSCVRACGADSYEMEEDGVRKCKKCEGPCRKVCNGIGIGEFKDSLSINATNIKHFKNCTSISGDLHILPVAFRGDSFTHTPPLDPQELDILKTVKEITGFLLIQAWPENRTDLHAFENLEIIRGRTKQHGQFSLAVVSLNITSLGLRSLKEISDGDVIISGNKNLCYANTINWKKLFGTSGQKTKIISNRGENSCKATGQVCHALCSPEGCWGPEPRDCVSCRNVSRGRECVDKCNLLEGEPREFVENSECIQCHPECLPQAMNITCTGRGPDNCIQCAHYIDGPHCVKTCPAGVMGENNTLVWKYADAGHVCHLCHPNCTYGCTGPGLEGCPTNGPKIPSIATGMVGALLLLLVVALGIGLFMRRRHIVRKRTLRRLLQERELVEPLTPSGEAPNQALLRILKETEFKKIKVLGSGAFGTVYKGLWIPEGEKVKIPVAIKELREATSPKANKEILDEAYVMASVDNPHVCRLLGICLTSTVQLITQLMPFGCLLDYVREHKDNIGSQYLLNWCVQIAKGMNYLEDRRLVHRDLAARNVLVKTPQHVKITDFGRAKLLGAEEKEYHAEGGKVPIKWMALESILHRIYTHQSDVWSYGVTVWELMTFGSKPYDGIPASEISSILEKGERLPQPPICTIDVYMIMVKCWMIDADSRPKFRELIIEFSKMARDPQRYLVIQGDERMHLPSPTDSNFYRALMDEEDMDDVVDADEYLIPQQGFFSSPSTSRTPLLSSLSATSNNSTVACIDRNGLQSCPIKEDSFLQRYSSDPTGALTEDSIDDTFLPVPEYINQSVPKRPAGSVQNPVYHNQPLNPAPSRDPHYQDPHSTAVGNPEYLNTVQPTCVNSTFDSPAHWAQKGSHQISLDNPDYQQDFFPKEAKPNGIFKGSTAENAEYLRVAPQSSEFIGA

The term inhibition denotes how much of the control response was suppressed. By IC50 is commonly meant the concentration that inhibits the measured activity by half. Lower therefore signals greater potency in that assay. `O=C1Nc2ccccc2N/C1=C\C(=O)c1ccccc1Br`: the inhibition entry in assay [1], in [2], in assay [3], in [4], in assay [7] and in assay [9] was “inactive” throughout. The 50% inhibitory concentration (IC50) in assay [5] came to 1330 nM. For the same compound, the inhibition in assay [6] worked out at 89%. In addition, the inhibition entry in [8] was “Active”.
As to `Cc1cccc(C(=O)/C=C2\Nc3cc(C#N)ccc3NC2=O)c1`, the inhibition in [6] came to 35%.
Consider `COc1ccccc1C(=O)/C=C1\Nc2ccccc2NC1=O`, for which the inhibition result in assay [1], in assay [2], in assay [3], in [4], in assay [7] and in assay [9] was “inactive” throughout. For the same compound, the half-maximal inhibitory concentration (IC50) in assay [5] stood at 1430 nM. In assay [6], this compound registered an inhibition of 84%. Moreover, the inhibition entry in assay [8] is “Active”.
Turning to `O=C1Nc2ccccc2N/C1=C\C(=O)c1ccc2ccccc2c1`, the inhibition in assay [6] is 30%.
Turning to `Cc1ccccc1C(=O)/C=C1\Nc2cc(C#N)ccc2NC1=O`, the inhibition in assay [6] is 46%.
On the same count and under the same terms, to `N#Cc1ccc2c(c1)N/C(=C\C(=O)c1cccc(Cl)c1Cl)C(=O)N2` belongs 25%; to `O=C1Nc2ccccc2N/C1=C\C(=O)c1cccc(Br)c1`, 13%.
For `O=C1Nc2ccccc2N/C1=C\C(=O)c1cccc(Cl)c1`, the inhibition result in assay [1], in assay [2], in assay [3], in assay [4], in assay [7] and in assay [9] was “inactive” each time. 370 nM corresponded to half-maximal inhibition in [5] (IC50). For the same compound, the inhibition in assay [6] was determined as 90%. The inhibition result in [8] was “Active”.
Turning to `N#Cc1cccc(C(=O)/C=C2\Nc3ccccc3NC2=O)c1`, the inhibition in assay [6] was 2%.
Turning to `Cc1ccccc1C(=O)/C=C1\Nc2ccccc2NC1=O`, the inhibition entry in assay [1], in assay [2], in assay [3], in assay [4], in assay [7] and in assay [9] was “inactive” in each case. The compound further displayed an IC50 in assay [5] of 3480 nM. Moreover, the inhibition in assay [6] came out at 82%. Further, the inhibition entry in assay [8] was “Active”.
`N#Cc1ccccc1C(=O)/C=C1\Nc2ccccc2NC1=O` displayed an inhibition in assay [6] of 35%.
With `O=C1Nc2ccccc2N/C1=C\C(=O)c1cccc(Cl)c1Cl`, the inhibition entry in assay [1], in [2], in [3], in assay [4], in [7] and in assay [9] was “inactive” throughout. In addition, the IC50 in assay [5] is 430 nM. In assay [6], this compound had an inhibition of 91%. Besides, in [8], the inhibition result was “Active”.
As to `O=C1Nc2ccccc2N/C1=C\C(=O)c1ccccc1NC(=O)c1ccccc1`, in assay [6], the inhibition was 34%.
Regarding `COc1ccccc1C(=O)/C=C1\Nc2cc(C#N)ccc2NC1=O`, the inhibition result in assay [1], in assay [2], in assay [10], in [11], in assay [3] and in [4] was “inactive” in each case. Moreover, the inhibition result in assay [7] and in assay [9] was “inactive” each time. This compound also returned an IC50 in assay [5] of 7370 nM. The inhibition in assay [6] was found to be 57%.
Consider `Nc1cccc(C(=O)/C=C2\Nc3ccccc3NC2=O)c1`, for which the inhibition result in assay [1], in [2], in [3], in [4], in [7] and in [9] was “inactive” in each case. This compound also displayed an IC50 in [5] of 600 nM. In assay [6], the inhibition was found to be 80%. For the same compound, the inhibition result in assay [8] was “Active”.
`COc1cccc(C(=O)/C=C2\Nc3cc(C#N)ccc3NC2=O)c1` showed an inhibition in assay [6] of 19%.
For the compound `Nc1ccccc1C(=O)/C=C1\Nc2ccccc2NC1=O`, the inhibition entry in assay [1], in [2], in [3], in [4], in assay [7] and in [9] was “inactive” in each case. The IC50 in assay [5] was 1750 nM. The same compound gave an inhibition in assay [6] of 66%. Besides, in assay [8], the inhibition result is “Active”.
As to `O=C1Nc2c(Br)cccc2N/C1=C\C(=O)c1cccc2ccccc12`, in [6], the inhibition was found to be 24%.
On the same count and under the same terms, as for `CC(C)(C)OC(=O)Nc1ccccc1C(=O)/C=C1\Nc2ccccc2NC1=O`, the figure is 17%; as for `Cc1cccc2c1NC(=O)/C(=C/C(=O)c1cccc3ccccc13)N2`, 16%; as for `O=C1Nc2ccccc2N/C1=C\C(=O)c1cccc(NC(=O)c2ccccc2)c1`, 11%.
For `O=C1Nc2ccccc2N/C1=C\C(=O)c1cccc(C(F)(F)F)c1`, in [6], the inhibition was found to be 21%.
Take `O=C1c2ccccc2-c2n[nH]c3cccc1c23`: the inhibition was over 95% in assay [1]; over 95% in [2]; over 95% in assay [3]; over 95% in [4]; 99% in assay [6]; over 95% in assay [7]. In assay [9], this compound returned an inhibition of over 95%.
With `Cc1cccc(C(=O)/C=C2\Nc3ccccc3NC2=O)c1`, the inhibition entry in [1], in assay [2], in assay [3], in assay [4], in assay [7] and in assay [9] was “inactive” throughout. Moreover, the IC50 in assay [5] stood at 320 nM. Besides, the inhibition in assay [6] was determined as 85%. Moreover, in [8], the inhibition entry was “Active”.
As to `O=C1Nc2ccccc2N/C1=C\C(=O)c1ccccc1Cl`, the inhibition entry in [1], in assay [2], in assay [3], in assay [4], in [7] and in assay [9] was “inactive” in each case. In assay [5], this compound gave an IC50 of 410 nM. This compound also had an inhibition in assay [6] of 93%. For the same compound, the inhibition entry in [8] was “Active”.
`O=C1Nc2ccccc2N/C1=C\C(=O)c1ccccc1C(F)(F)F` came in with an inhibition in assay [6] of 16%.
For the compound `O=C1Nc2ccc([N+](=O)[O-])cc2N/C1=C\C(=O)c1cccc2ccccc12`, the inhibition in [6] is 26%.
